Only some compounds are listed: those with a hit (about 2.4% of all), similar ones and a draw of the others.
PRMT1 inh: inhibitors of human PRMT1; recombinant PRMT1, activity-based probe fluorescence polarization; 370,000 compounds, 1.3% hits; inhibition, % at 2.79 µM; AID 652257;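 active means inhibition above about 21% made by adding two undisclosed values, limit read from the data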
HTRA1 inhibitor: blocks human HTRA1 serine peptidase. Q92743. recombinant HTRA1, FP-rhodamine activity-based probe, fluorescence polarization. inhibition, % at 5.96 µM. 340,000 compounds, 0.5% hits. AID 504803; in the data active means inhibition above about 36%;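 further: 0% = enzyme with DMSO and 100% = wells lacking enzyme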
SIAE primary: human SIAE inhibition, primary screen; Q9HAT2; 370,000 compounds, 0.69% hits; inhibition, % at 9.66 µM; AID 1053197; SIAE FP-Rh probe binding, fluorescence polarization;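 active means inhibition above a cutoff: mean of compounds within the control limits plus 3 SD of those, cut at about 17% in these data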;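 further: 0% = plate median of compound wells and 100% = probe without SIAE protein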
mABHD4 FP: inhibits mouse alpha/beta hydrolase domain 4 | purified mABHD4, FP-Rh probe fluorescence polarization | inhibition, % at 8.92 µM | 370,000 compounds, 0.54% hits | AID 720543;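 active means inhibition exceeding the mean over every tested compound plus 3 SD, cut at about 30% in these data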;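 further: 0% = plate median of compound wells and 100% = S159A mutant with DMSO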
Target sequence (Q8VD66 whole entry, looked up, the tested form may be a part): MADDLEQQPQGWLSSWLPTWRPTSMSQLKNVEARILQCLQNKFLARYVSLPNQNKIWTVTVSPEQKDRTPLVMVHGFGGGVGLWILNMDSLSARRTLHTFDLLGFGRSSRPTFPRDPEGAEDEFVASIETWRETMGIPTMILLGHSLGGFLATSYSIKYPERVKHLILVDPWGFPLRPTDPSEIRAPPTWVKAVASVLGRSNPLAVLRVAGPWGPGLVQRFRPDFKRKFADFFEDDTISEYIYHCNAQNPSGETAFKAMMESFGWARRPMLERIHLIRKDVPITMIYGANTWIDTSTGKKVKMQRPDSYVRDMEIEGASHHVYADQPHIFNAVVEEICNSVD
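Material: mouse ABHD4 enzyme, wild type; Benchmarks: S159A mutant high control, sample median low control; Buffer or medium: HEPES pH 7.0, NaCl, Pluronic buffer; Signal: fluorescence polarization; Read-out: percent inhibition of probe binding, normalized to plate controls; Timing: pre-incubation 45 min, probe exposure 60 min, at 25 °C; Dosing: 8.92 µM, single dose.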
GASC-1 inh: inhibitors of human GASC-1 (JMJD2C) demethylase. Q9H3R0. GST-JMJD2C(1-420) H3K9me3 demethylation, DELFIA europium. inhibition, % at 2.35 µM. 330,000 compounds, 0.069% hits;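 active means more than half of a compound's replicate wells show inhibition beyond 50%, single wells judged on their own value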;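 further: signal counts dimethyl H3K9 product captured on neutravidin plate; 0% = median of DMSO wells and 100% = 0.3 times that DMSO median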
SIAE confirm: confirmation of human SIAE inhibitors. shares compounds with SIAE primary. SIAE FP-Rh activity-based probe, fluorescence polarization. inhibition, % at 9.66 µM. 2,300 compounds, 13% hits. AID 1117263;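 active means mean inhibition of the replicates above the hit cutoff set in the primary screen, cut at about 17% in these data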;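 further: 0% = SIAE with DMSO and probe and 100% = probe without SIAE; inhibitors lower polarization as more probe stays unbound to SIAE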
Starred values were filed as active, the others as inactive.

Screening O=C(Nc1cccc(S(=O)(=O)N2CCOCC2)c1)c1cn(-c2ccccc2)nc1-c1ccccc1 returned PRMT1 inh -0.7, HTRA1 inhibitor -56.6, SIAE primary -136.9, mABHD4 FP -24.7 and GASC-1 inh -10.3.
Screening O=C(CCN1C(=O)c2ccccc2C1=O)Nc1cccc(O)c1 returned PRMT1 inh -6.2, HTRA1 inhibitor 9.9, SIAE primary 20.3*, mABHD4 FP -0.9, GASC-1 inh -23.4 and SIAE confirm -0.7.
Screening CCCCc1c(-c2ccccc2OC)ncn1Cc1cc(F)cc(F)c1 returned PRMT1 inh 0.2, SIAE primary -2.3 and mABHD4 FP -1.2.
For O=C(NC1CCCCN(Cc2cccc(F)c2)C1=O)c1ccc(-c2ccccc2)cc1 (stereo unspecified) the results were PRMT1 inh 3.1, SIAE primary -4.2 and mABHD4 FP -13.3.
CCN(CC)c1ccc(/C=C2/C(=O)ON=C2C)cc1 was read as PRMT1 inh -17.4, HTRA1 inhibitor -1.4, SIAE primary -14.1, mABHD4 FP -3.0 and GASC-1 inh -0.7.
COc1cccc(Nc2nc3ccc(OC)cc3s2)c1 was read as PRMT1 inh -3.0, HTRA1 inhibitor 9.4, SIAE primary 19.7*, mABHD4 FP 7.2, GASC-1 inh 1.0 and SIAE confirm 3.0.
CC(=O)c1cc(-c2cccc(Cl)c2O)c(=O)n2c1CCC2 was read as PRMT1 inh -0.3, SIAE primary 2.0 and mABHD4 FP -0.8.
For COC(=O)C1CN(Cc2cn(CCOC(C)=O)nn2)CCS(=O)(=O)N1Cc1ccc(OC)cc1 (stereo unspecified) the results were PRMT1 inh -2.3, SIAE primary 4.3 and mABHD4 FP 7.0.
For CN(C)c1ccc(/C=N/N2C(=S)SC(C)(C)C2N(O)C(=O)Nc2ccc([N+](=O)[O-])cc2)cc1 (stereo unspecified) the results were PRMT1 inh 1.1, HTRA1 inhibitor -12.3, SIAE primary 21.2*, mABHD4 FP 4.3, GASC-1 inh 10.4 and SIAE confirm 14.1.
Screening Cc1ccc(C(=O)OCC(=O)NC2CCCCCC2)c(C)c1 returned PRMT1 inh -1.0, HTRA1 inhibitor -7.8, SIAE primary 121.8*, mABHD4 FP 4.4 and SIAE confirm -2.4.
Screening COc1ccc(CCNC(=O)Cc2cccs2)cc1 returned PRMT1 inh -0.4, HTRA1 inhibitor -7.2, SIAE primary -6.5, mABHD4 FP -4.7 and GASC-1 inh -6.1.
O=C(CSc1nc2sc3c(c2c(=O)n1-c1ccc(Cl)cc1)CCC3)Nc1ccc(C(=O)O)cc1 was read as PRMT1 inh -0.5, SIAE primary -0.6 and mABHD4 FP -7.4.
`Cc1ccc(NC(=O)/C=C/C(=O)O)c([N+](=O)[O-])c1` gave PRMT1 inh 3.6, HTRA1 inhibitor 10.0, SIAE primary -2.2, mABHD4 FP 6.4 and GASC-1 inh 3.3.
Screening CC1(C)C/C(=N\NC(=S)Nc2ccccc2F)c2cc(O)ccc2O1 returned PRMT1 inh -2.0, HTRA1 inhibitor 16.4, SIAE primary 36.7*, mABHD4 FP 20.6, GASC-1 inh 6.1 and SIAE confirm 37.9*.
Screening COC(=O)[C@]1(C#N)CC(=O)N(c2ccccc2)[C@@H]1c1ccccc1 returned PRMT1 inh -0.5, SIAE primary -2.5 and mABHD4 FP -0.1.
`C=CCNC(=O)c1onc(CSc2ccc(OC)cc2)c1C(=O)O` gave PRMT1 inh -1.5, HTRA1 inhibitor 5.2, SIAE primary 21.8*, mABHD4 FP 2.9, GASC-1 inh -0.7 and SIAE confirm -3.7.
Cc1cccc(OCC(=O)O/N=C(\N)c2ccccn2)c1C was read as PRMT1 inh 0.3, HTRA1 inhibitor -8.2, SIAE primary 31.4*, mABHD4 FP -7.8, GASC-1 inh -1.5 and SIAE confirm -7.1.
`Nc1ncnc2c1ncn2[C@@H]1O[C@H](C(=O)N2CCC[C@@H]2C(=O)OCc2ccccc2)[C@@H](O)[C@H]1O` gave PRMT1 inh 0.5, SIAE primary 28.0*, mABHD4 FP -6.3 and SIAE confirm 19.4*.
Cc1[nH]c2ccccc2c1CC(=O)Nc1ccc(Nc2ccccc2)cc1 was read as PRMT1 inh 9.3, SIAE primary 14.9 and mABHD4 FP 11.4.
`CC[n+]1ccc(C[n+]2ccccc2)c2ccccc21` gave PRMT1 inh 1.6, HTRA1 inhibitor -4.5, SIAE primary 20.2*, mABHD4 FP 5.7, GASC-1 inh 6.8 and SIAE confirm 21.6*.
For CCOc1ccc(NC(=O)NCc2ccccn2)cc1 the results were PRMT1 inh -2.4, HTRA1 inhibitor 6.9, SIAE primary 20.1*, mABHD4 FP -1.6, GASC-1 inh -2.9 and SIAE confirm -5.0.
For Clc1cccc(N2CCN(c3nnnn3-c3ccccc3)CC2)c1 the results were PRMT1 inh -2.4, HTRA1 inhibitor -10.1, SIAE primary -0.8, mABHD4 FP 0.6 and GASC-1 inh 6.9.
Screening O=C(Nc1ccc(Cl)cc1C(F)(F)F)c1ccccc1Cl returned PRMT1 inh -3.0, HTRA1 inhibitor -7.8, SIAE primary 28.9*, mABHD4 FP -2.9, GASC-1 inh 5.6 and SIAE confirm -4.6.
For CCCCn1cnc2cc(NCc3cccc(OC)c3O)ccc21 the results were PRMT1 inh -0.5, HTRA1 inhibitor 12.1, SIAE primary 1.0, mABHD4 FP 14.5 and GASC-1 inh -0.1.
O=c1c2[nH]c3ccccc3c2ncn1CCC1=CCCCC1 was read as PRMT1 inh -0.5, HTRA1 inhibitor -0.3, SIAE primary 2.1, mABHD4 FP 1.3 and GASC-1 inh 7.1.
Screening Cc1nn(-c2cc(N3CCCCC3)ccc2N)c(=O)c2ccccc12 returned PRMT1 inh 0.4, HTRA1 inhibitor 6.8, SIAE primary 5.6, mABHD4 FP 14.4 and GASC-1 inh 1.5.
`Cc1cc(S(=O)(=O)NC(=O)[C@H]2O[C@@H](n3cnc4c(N)ncnc43)[C@H](O)[C@@H]2O)ccc1Br` gave PRMT1 inh 1.6, SIAE primary 47.1*, mABHD4 FP 9.8 and SIAE confirm 50.6*.
`CCOC(=O)c1sc(Nc2nc3ccc(OC)cc3s2)cc1C` gave PRMT1 inh -0.8, HTRA1 inhibitor 1.0, SIAE primary 34.5*, mABHD4 FP 12.2, GASC-1 inh -9.7 and SIAE confirm -8.8.
